How the values were obtained:
[1] = biological target: T1, Hexokinase-2 (Rattus norvegicus) (UniProt P27881); test: Evaluated for the inhibition of Hexokinase, type II catalyzed reactionsI at 0.3 mM concentration
T1 sequence (whole entry): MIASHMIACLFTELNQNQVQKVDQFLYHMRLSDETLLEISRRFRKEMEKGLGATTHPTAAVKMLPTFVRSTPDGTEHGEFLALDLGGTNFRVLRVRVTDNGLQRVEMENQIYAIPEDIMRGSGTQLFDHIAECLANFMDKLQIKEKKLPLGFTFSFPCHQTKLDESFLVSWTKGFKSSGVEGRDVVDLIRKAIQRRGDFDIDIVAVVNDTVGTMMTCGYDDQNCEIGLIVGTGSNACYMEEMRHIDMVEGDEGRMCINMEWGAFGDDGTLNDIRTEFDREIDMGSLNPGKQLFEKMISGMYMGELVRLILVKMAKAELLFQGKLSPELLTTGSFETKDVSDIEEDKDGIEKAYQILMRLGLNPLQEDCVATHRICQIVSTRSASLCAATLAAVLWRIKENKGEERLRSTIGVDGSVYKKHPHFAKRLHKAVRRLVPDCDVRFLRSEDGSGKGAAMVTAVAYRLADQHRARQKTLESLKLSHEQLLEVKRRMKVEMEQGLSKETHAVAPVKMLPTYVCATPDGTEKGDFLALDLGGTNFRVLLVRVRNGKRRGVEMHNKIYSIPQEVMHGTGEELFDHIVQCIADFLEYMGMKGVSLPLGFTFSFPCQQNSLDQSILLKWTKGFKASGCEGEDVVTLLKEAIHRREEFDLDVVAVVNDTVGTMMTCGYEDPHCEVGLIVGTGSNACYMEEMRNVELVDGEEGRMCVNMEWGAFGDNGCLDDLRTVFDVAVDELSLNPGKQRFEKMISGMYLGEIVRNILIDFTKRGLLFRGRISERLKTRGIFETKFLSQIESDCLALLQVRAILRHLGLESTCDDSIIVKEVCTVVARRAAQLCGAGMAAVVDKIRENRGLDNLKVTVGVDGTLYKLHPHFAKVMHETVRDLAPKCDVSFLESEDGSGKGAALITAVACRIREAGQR
Procedure, shortened: (§1)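 Rat HK I, II or III from isoelectric focusing, dialysed with 0.5 mM DTT. PK/LDH-coupled assay in 0.05 M Tris-HCl pH 7.6 with 6.6 mM MgCl2, 10 mM α-D-glucose, 0.45 mM NADH, 0.55 mM PEP and 20 mM KCl. Reactions started with enzyme; rates read from 340 nm absorbance change at 22 °C.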

[2] = biological target: T1, Hexokinase-2 (Rattus norvegicus); test: Evaluated for the inhibition of Hexokinase, type II catalyzed reactions at 0.6 mM concentration; procedure, shortened: as §1
[3] = biological target: T2, Hexokinase-1 (Rattus norvegicus) (UniProt P05708); test: Evaluated for the inhibition of Hexokinase, type I -catalyzed reactionsI at 0.6 mM concentration; procedure, shortened: as §1
T2 sequence (whole entry): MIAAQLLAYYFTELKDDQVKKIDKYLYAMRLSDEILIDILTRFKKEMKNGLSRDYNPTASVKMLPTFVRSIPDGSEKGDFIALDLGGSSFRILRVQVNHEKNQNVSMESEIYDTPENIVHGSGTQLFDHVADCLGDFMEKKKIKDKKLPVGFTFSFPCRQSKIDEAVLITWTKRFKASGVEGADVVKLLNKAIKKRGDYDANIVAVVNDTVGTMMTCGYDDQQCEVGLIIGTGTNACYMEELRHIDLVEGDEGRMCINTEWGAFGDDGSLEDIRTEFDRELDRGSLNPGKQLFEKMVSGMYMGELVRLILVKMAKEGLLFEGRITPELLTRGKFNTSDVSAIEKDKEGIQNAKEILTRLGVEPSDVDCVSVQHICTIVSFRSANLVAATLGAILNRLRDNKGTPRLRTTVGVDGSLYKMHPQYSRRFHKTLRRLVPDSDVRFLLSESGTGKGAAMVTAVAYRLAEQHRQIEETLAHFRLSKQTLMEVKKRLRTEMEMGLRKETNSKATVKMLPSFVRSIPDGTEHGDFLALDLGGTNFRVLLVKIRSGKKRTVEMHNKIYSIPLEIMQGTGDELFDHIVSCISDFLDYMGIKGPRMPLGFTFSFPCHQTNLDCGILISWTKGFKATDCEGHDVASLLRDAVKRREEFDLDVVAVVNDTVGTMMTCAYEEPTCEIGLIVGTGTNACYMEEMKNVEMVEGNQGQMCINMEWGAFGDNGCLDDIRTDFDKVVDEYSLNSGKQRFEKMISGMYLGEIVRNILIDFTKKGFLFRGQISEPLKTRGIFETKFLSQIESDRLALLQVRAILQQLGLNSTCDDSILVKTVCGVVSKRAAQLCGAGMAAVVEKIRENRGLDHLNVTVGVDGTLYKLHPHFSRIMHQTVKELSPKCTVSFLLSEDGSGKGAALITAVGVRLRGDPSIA

[4] = biological target: T3, Hexokinase-3 (Rattus norvegicus) (UniProt P27926); test: Evaluated for the inhibition of Hexokinase type III catalyzed reactions at 0.6 mM concentration; procedure, shortened: as §1
T3 sequence (whole entry): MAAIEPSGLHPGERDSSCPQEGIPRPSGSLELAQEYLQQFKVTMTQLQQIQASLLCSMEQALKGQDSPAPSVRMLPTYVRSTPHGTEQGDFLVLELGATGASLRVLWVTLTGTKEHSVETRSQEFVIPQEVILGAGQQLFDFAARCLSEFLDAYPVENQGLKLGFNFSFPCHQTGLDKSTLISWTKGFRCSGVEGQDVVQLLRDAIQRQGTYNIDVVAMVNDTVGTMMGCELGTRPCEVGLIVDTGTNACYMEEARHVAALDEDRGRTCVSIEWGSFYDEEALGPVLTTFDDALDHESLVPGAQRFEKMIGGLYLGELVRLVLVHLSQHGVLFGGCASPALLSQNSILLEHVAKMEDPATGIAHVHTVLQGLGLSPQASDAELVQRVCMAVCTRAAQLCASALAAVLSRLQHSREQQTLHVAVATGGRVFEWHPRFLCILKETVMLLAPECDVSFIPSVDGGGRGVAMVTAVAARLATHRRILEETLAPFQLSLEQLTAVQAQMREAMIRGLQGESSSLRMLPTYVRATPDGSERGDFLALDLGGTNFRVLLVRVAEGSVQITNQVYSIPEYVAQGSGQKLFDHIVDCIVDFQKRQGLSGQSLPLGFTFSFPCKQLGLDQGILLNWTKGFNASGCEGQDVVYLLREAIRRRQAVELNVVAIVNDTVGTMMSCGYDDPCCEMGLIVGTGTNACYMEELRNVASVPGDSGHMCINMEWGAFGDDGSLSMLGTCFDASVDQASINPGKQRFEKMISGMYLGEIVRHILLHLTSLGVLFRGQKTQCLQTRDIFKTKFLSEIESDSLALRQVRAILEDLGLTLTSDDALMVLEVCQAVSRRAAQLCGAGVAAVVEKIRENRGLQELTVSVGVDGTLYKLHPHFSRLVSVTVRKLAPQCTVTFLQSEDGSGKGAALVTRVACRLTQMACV

Hexokinase-2 = biological target: T4, Hexokinase-2 (Rattus norvegicus, UniProt P27881); test: Evaluated for the inhibition constant Ki against Hexokinase, type II
T4 sequence (P27881 whole entry): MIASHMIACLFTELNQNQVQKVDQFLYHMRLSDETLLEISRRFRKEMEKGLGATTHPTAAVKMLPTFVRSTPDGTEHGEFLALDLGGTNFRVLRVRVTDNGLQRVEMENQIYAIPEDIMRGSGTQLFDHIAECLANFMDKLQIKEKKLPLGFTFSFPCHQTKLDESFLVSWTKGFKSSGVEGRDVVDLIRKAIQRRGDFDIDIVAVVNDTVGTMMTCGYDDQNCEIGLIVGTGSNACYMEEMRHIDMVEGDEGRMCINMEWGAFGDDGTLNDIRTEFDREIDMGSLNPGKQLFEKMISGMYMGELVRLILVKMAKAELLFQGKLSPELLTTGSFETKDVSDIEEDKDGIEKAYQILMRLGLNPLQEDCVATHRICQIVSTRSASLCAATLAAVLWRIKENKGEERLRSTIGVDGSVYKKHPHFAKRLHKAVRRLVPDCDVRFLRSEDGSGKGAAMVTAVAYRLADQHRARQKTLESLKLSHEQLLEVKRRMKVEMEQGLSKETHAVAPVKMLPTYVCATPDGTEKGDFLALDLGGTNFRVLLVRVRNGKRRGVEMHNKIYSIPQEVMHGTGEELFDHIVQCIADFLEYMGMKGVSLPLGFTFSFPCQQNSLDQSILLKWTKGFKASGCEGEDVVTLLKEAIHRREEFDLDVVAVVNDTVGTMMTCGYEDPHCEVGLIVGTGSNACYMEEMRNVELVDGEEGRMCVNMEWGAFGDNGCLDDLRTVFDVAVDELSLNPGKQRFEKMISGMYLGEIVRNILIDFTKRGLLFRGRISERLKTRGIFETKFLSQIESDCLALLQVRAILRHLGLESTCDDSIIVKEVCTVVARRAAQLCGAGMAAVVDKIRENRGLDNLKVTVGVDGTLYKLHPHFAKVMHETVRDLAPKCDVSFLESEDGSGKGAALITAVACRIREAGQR
Procedure, shortened: (§2)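 Yeast HK or rat HK II (isoelectric focusing, dialysed with 0.5 mM DTT). PK/LDH-coupled assay in 0.05 M Tris-HCl pH 7.6 with 6.6 mM MgCl2, 10 mM glucose, 0.45 mM NADH, 0.55 mM PEP, 20 mM KCl. NADH loss followed at 340 nm, 22 °C. Variable MgATP at 0.6–4.0 × KM. Inhibitors given as equimolar Mg complexes.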

[5] = Evaluated for the inhibition constant Ki against hexokinase in yeast; set-up: species or system Saccharomyces cerevisiae; procedure, shortened: as §2
[6] = biological target: T3, Hexokinase-3 (Rattus norvegicus); test: Evaluated for the inhibition of Hexokinase type III catalyzed reactions at 0.3 mM concentration; procedure, shortened: as §1
[7] = biological target: T2, Hexokinase-1 (Rattus norvegicus); test: Evaluated for the inhibition of Hexokinase, type I -catalyzed reactions at 0.3 mM concentration; procedure, shortened: as §1
[8] = biological target: T2, Hexokinase-1 (Rattus norvegicus); test: Evaluated for the inhibition of Hexokinase, type I -catalyzed reactions at 0.6 mM concentration; procedure, shortened: as §1
[9] = biological target: T1, Hexokinase-2 (Rattus norvegicus); test: Evaluated for the inhibition of Hexokinase, type II catalyzed reactions at 0.3 mM concentration; procedure, shortened: as §1
[10] = substrate: Cc1cn([C@H]2C[C@H](O)[C@@H](CO)O2)c(=O)[nH]c1=O
[11] = substrate: Nc1ncnc2c1ncn2[C@@H]1O[C@H](COP(=O)(O)OP(=O)(O)OP(=O)(O)O)[C@@H](O)[C@H]1O
[12] = substrate: Cc1cn([C@H]2C[C@H](O)[C@@H](CO)O2)c(=O)[nH]c1=O; remark: listed apart in the source
[13] = substrate: Nc1ncnc2c1ncn2[C@@H]1O[C@H](COP(=O)(O)OP(=O)(O)OP(=O)(O)O)[C@@H](O)[C@H]1O; remark: listed apart in the source
[14] = substrate: Nc1ncnc2c1ncn2[C@@H]1O[C@H](COP(=O)(O)OP(=O)(O)OP(=O)(O)O)[C@@H](O)[C@H]1O; remark: listed apart in the source

Nc1ncnc2c1ncn2C1O[C@H](COP(=O)(O)OP(=O)(O)OP(=O)(O)OC[C@@H]2O[C@@H](O)[C@@H](O)[C@H](O)[C@H]2O)[C@@H](O)[C@H]1O (stereo partly specified)
inhibition [1]: 4.4%
inhibition [2]: 10.1%
inhibition [3]: 5.6%
inhibition [4]: 6.2%
Ki (Hexokinase-2): 2.2 mM
Ki [5]: 1.4 mM
inhibition [6]: 3.1%
inhibition [7]: 9.3%

Nc1ncnc2c1ncn2[C@@H]1O[C@H](COP(=O)(O)OP(=O)(O)OP(=O)(O)O)[C@@H](O)[C@H]1O
Km (Saccharomyces cerevisiae): 210 µM

Nc1ncnc2c1ncn2C1O[C@H](COP(=O)(O)OP(=O)(O)OP(=O)(O)OP(=O)(O)OC[C@@H]2O[C@@H](O)[C@@H](O)[C@H](O)[C@H]2O)[C@@H](O)[C@H]1O (stereo partly specified)
inhibition [8]: 8%
inhibition [2]: 30%
inhibition [9]: 28%
inhibition [4]: 8.7%
Ki [5]: 3.5 mM
inhibition [6]: 6.5%
inhibition [7]: 4.7%

B1: Thymidine kinase, cytosolic (Rattus norvegicus), P27158 (protein)
chain: MSYINLPTVLPISPSKTRGQIQVILGPMFSGKSTELMRRVRRFQIAQYKCLVIKYAKDTRYSNSFSTHDRNTMDALPACMLKDVAQEALGVAVIGIDEGQFFPDIVDFCETMANTGKTVIV
Km [10]: 8 µM
Km [11]: 190 µM
Km [12]: 1.6 µM
Km [13]: 180 µM

B2: Hexokinase-2 (Rattus norvegicus), P27881 (protein)
chain: MIASHMIACLFTELNQNQVQKVDQFLYHMRLSDETLLEISRRFRKEMEKGLGATTHPTAAVKMLPTFVRSTPDGTEHGEFLALDLGGTNFRVLRVRVTDNGLQRVEMENQIYAIPEDIMRGSGTQLFDHIAECLANFMDKLQIKEKKLPLGFTFSFPCHQTKLDESFLVSWTKGFKSSGVEGRDVVDLIRKAIQRRGDFDIDIVAVVNDTVGTMMTCGYDDQNCEIGLIVGTGSNACYMEEMRHIDMVEGDEGRMCINMEWGAFGDDGTLNDIRTEFDREIDMGSLNPGKQLFEKMISGMYMGELVRLILVKMAKAELLFQGKLSPELLTTGSFETKDVSDIEEDKDGIEKAYQILMRLGLNPLQEDCVATHRICQIVSTRSASLCAATLAAVLWRIKENKGEERLRSTIGVDGSVYKKHPHFAKRLHKAVRRLVPDCDVRFLRSEDGSGKGAAMVTAVAYRLADQHRARQKTLESLKLSHEQLLEVKRRMKVEMEQGLSKETHAVAPVKMLPTYVCATPDGTEKGDFLALDLGGTNFRVLLVRVRNGKRRGVEMHNKIYSIPQEVMHGTGEELFDHIVQCIADFLEYMGMKGVSLPLGFTFSFPCQQNSLDQSILLKWTKGFKASGCEGEDVVTLLKEAIHRREEFDLDVVAVVNDTVGTMMTCGYEDPHCEVGLIVGTGSNACYMEEMRNVELVDGEEGRMCVNMEWGAFGDNGCLDDLRTVFDVAVDELSLNPGKQRFEKMISGMYLGEIVRNILIDFTKRGLLFRGRISERLKTRGIFETKFLSQIESDCLALLQVRAILRHLGLESTCDDSIIVKEVCTVVARRAAQLCGAGMAAVVDKIRENRGLDNLKVTVGVDGTLYKLHPHFAKVMHETVRDLAPKCDVSFLESEDGSGKGAALITAVACRIREAGQR
Km [14]: 710 µM

— ChEMBL document CHEMBL1122168, “Species- or isozyme-specific enzyme inhibitors. 6. Synthesis and evaluation of two-substrate condensation products as inhibitors of hexokinases and thymidine kinases” (J Med Chem, 1982)
